Source: ChEMBL document CHEMBL1165950, “Design and synthesis of new potent anticancer pyrazoles with high FLT3 kinase inhibitory selectivity” (Bioorg Med Chem, 2010)

Tests used:
Format in all cases: functional
Settings in all cases: read-out: Activity
SF-539 = assay: Cytotoxicity against human SF539 cells assessed as cell growth at 10 uM
Outline: (§1)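 NCI-60 screen: cells grown in RPMI 1640 with 5% FBS and 2 mM L-glutamine, plated at 5000–40,000 cells/well according to doubling time, and preincubated 24 h at 37 °C, 5% CO2. The single 10 µM dose (DMSO stock) was added, then incubated 48 h. Cells were TCA-fixed and stained with 0.4% SRB, read at 515 nm, and growth % calculated against time-zero and control plates.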

SNB-19 = assay: Cytotoxicity against human SNB19 cells assessed as cell growth at 10 uM; outline: as §1
SNB-75 = assay: Cytotoxicity against human SNB75 cells assessed as cell growth at 10 uM; outline: as §1
U-251 = assay: Cytotoxicity against human U251 cells assessed as cell growth at 10 uM; outline: as §1
LOX IMVI = assay: Cytotoxicity against human LOXIMVI cells assessed as cell growth at 10 uM; outline: as §1
Malme-3M = assay: Cytotoxicity against human MALME-3M cells assessed as cell growth at 10 uM; outline: as §1
M14 = assay: Cytotoxicity against human M14 cells assessed as cell growth at 10 uM; outline: as §1
MDA-MB-435 = assay: Cytotoxicity against human MDA-MB-435 cells assessed as cell growth at 10 uM; outline: as §1
SK-MEL-2 = assay: Cytotoxicity against human SK-MEL-2 cells assessed as cell growth at 10 uM; outline: as §1
SK-MEL-28 = assay: Cytotoxicity against human SK-MEL-28 cells assessed as cell growth at 10 uM; outline: as §1
SK-MEL-5 = assay: Cytotoxicity against human SK-MEL-5 cells assessed as cell growth at 10 uM; outline: as §1
UACC-257 = assay: Cytotoxicity against human UACC257 cells assessed as cell growth at 10 uM; outline: as §1
UACC-62 = assay: Cytotoxicity against human UACC62 cells assessed as cell growth at 10 uM; outline: as §1
IGROV-1 = assay: Cytotoxicity against human IGROV1 cells assessed as cell growth at 10 uM
Outline: (§2)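 Single-dose NCI-60 screen at 10 µM. Cells were grown in RPMI 1640 with 5% FBS and 2 mM L-glutamine, then treated for 48 h at 37 °C. Protein was measured by SRB staining with absorbance at 515 nm. Percentage growth was recorded, and inhibition percentage was calculated as 100 minus growth percentage.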

OVCAR-3 = assay: Cytotoxicity against human OVCAR-3 cells assessed as cell growth at 10 uM; outline: as §1
OVCAR-4 = assay: Cytotoxicity against human OVCAR4 cells assessed as cell growth at 10 uM; outline: as §1
OVCAR-5 = assay: Cytotoxicity against human OVCAR5 cells assessed as cell growth at 10 uM; outline: as §1
OVCAR-8 = assay: Cytotoxicity against human OVCAR8 cells assessed as cell growth at 10 uM; outline: as §1
NCI/ADR-RES = assay: Cytotoxicity against human NCI/ADR-RES cells assessed as cell growth at 10 uM; outline: as §1
SK-OV-3 = assay: Cytotoxicity against human SKOV3 cells assessed as cell growth at 10 uM; outline: as §1
786-0 = assay: Cytotoxicity against human 786-0 cells assessed as cell growth at 10 uM; outline: as §2
A498 = assay: Cytotoxicity against human A498 cells assessed as cell growth at 10 uM; outline: as §2
ACHN = assay: Cytotoxicity against human ACHN cells assessed as cell growth at 10 uM; outline: as §2
CAKI-1 = assay: Cytotoxicity against human Caki1 cells assessed as cell growth at 10 uM; outline: as §2
RXF 393 = assay: Cytotoxicity against human RXF393 cells assessed as cell growth at 10 uM; outline: as §1
SN12C = assay: Cytotoxicity against human SN12C cells assessed as cell growth at 10 uM; outline: as §1
TK-10 = assay: Cytotoxicity against human TK10 cells assessed as cell growth at 10 uM; outline: as §1
UO-31 = assay: Cytotoxicity against human UO31 cells assessed as cell growth at 10 uM; outline: as §1
PC-3 = assay: Cytotoxicity against human PC3 cells assessed as cell growth at 10 uM; outline: as §1
DU-145 = assay: Cytotoxicity against human DU145 cells assessed as cell growth at 10 uM; outline: as §2

Cc1cc(O)cc(-c2nn(CC#N)cc2-c2ccnc(-c3ccccc3)c2)c1
growth at 10 µM (SF-539): 83.5%
growth at 10 µM (SNB-19): 87%
growth at 10 µM (SNB-75): 43.2%
growth at 10 µM (U-251): 87.4%
growth at 10 µM (LOX IMVI): 95.6%
growth at 10 µM (Malme-3M): 133%
growth at 10 µM (M14): 81.3%
growth at 10 µM (MDA-MB-435): 97.8%
growth at 10 µM (SK-MEL-2): 86.1%
growth at 10 µM (SK-MEL-28): 85.2%
growth at 10 µM (SK-MEL-5): 75.4%
growth at 10 µM (UACC-257): 95.6%
growth at 10 µM (UACC-62): 59.8%
growth at 10 µM (IGROV-1): 72%
growth at 10 µM (OVCAR-3): 107%
growth at 10 µM (OVCAR-4): 77.7%
growth at 10 µM (OVCAR-5): 93.2%
growth at 10 µM (OVCAR-8): 70.2%
growth at 10 µM (NCI/ADR-RES): 66.7%
growth at 10 µM (SK-OV-3): 84.6%
growth at 10 µM (786-0): 67%
growth at 10 µM (A498): 84.3%
growth at 10 µM (ACHN): 74.4%
growth at 10 µM (CAKI-1): 82.4%
growth at 10 µM (RXF 393): 151%
growth at 10 µM (SN12C): 77.6%
growth at 10 µM (TK-10): 84.2%
growth at 10 µM (UO-31): 64.5%
growth at 10 µM (PC-3): 88.7%
growth at 10 µM (DU-145): 103%
